ChEMBL document CHEMBL1154292, “Discovery and optimization of novel 4-[(aminocarbonyl)amino]-N-[4-(2-aminoethyl)phenyl]benzenesulfonamide ghrelin receptor antagonists” (Bioorg Med Chem Lett, 2009)
pEC50, pIC50: −log10 of the molar value.

How the values were obtained:
[1] = target: T1, Growth hormone secretagogue receptor type 1 (Homo sapiens, UniProt Q92847); assay: Inhibition of human GHS-R1a
[2] = target: T1, Growth hormone secretagogue receptor type 1; assay: Agonist activity at human GHS-R1a assessed as maximum activation at 10 uM relative to ghrelin by aequorin assay; format: functional
Summary of the method: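 Agonist mode of the hGHS-R1a aequorin bioluminescence assay. Compound tested up to a maximum of 10 μM. Peak response is expressed as maximum % activation relative to ghrelin. Values are means of two or three experiments.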

[3] = target: T2, Beta-3 adrenergic receptor (Homo sapiens, UniProt P13945); assay: Agonist activity at human adrenergic beta3 receptor; format: functional
T2 sequence (P13945 whole entry): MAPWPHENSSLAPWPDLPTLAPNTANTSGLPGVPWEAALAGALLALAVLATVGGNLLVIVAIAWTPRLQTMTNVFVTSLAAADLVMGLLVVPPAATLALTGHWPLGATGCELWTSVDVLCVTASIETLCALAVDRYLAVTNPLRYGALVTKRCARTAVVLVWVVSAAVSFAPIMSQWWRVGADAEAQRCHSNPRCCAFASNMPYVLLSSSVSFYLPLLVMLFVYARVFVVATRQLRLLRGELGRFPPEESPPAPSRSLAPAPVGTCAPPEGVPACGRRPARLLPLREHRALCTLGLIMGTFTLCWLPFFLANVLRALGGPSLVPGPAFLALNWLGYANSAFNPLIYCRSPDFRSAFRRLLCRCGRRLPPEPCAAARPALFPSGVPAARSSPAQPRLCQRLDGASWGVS

[4] = target: T2, Beta-3 adrenergic receptor; assay: Inhibition of human adrenergic beta3 receptor
[5] = target: T1, Growth hormone secretagogue receptor type 1; assay: Antagonist activity at human GHS-R1a expressed in HEK293 cells assessed as inhibition of ghrelin-stimulated intracellular calcium mobilization; format: functional, cell-based
[6] = target: T1, Growth hormone secretagogue receptor type 1; assay: Displacement of [35S]MK0677 from human GHS-R1a
Summary of the method: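 Competitive binding at GHS-R1a using [35S]-MK-0677 as the radiolabeled probe. IC50 values are means of two or three experiments.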

[7] = target: T1, Growth hormone secretagogue receptor type 1; assay: Inhibition of human GHS-R1a at 6.25 uM

T1 sequence (Q92847 whole entry): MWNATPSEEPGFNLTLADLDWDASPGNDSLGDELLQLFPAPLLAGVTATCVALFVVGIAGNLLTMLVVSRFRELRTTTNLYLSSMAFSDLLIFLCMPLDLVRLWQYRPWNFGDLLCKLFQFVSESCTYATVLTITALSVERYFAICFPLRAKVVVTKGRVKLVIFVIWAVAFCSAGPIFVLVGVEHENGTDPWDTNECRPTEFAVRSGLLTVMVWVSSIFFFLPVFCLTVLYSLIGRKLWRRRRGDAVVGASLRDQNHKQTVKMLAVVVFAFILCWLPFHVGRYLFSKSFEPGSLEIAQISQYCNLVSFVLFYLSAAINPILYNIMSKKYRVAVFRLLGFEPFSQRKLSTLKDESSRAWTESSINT

Row | pIC50 [1] | Activity [2] [%] | Compound | also measured
1 | 6.51 | 3 | CCCCCCNC(=O)Nc1ccc(S(=O)(=O)Nc2ccc(CCC(C)(C)N)cc2)cc1 | 
2 | 6.17 | 1 | CCCCCCNC(=O)Nc1ccc(S(=O)(=O)Nc2ccc(CC(C)(C)NCC(F)(F)F)cc2)cc1 | 
3 | 7.52 | 1 | CCCCCCNC(=O)Nc1ccc(S(=O)(=O)Nc2ccc(CC(C)(C)NCC)cc2)cc1 | 
4 | 8.70 |  | CC(C)(N)Cc1ccc(NS(=O)(=O)c2ccc(NC(=O)NC(C)(C)c3cccc4ccccc34)cc2)cc1 | 
5 | 6.37 | 51 | CCCCCCNC(=O)Nc1ccc(S(=O)(=O)Nc2cccc(CCCN)c2)cc1 | 
6 | 7.11 | 3 | Cc1ccc(NC(=O)Nc2ccc(S(=O)(=O)Nc3ccc(CC(C)(C)N)cc3)cc2)cc1 | 
7 | 7.34 | 4 | CCCCCCNC(=O)Nc1ccc(S(=O)(=O)Nc2ccc(CC(C)(C)N)cc2)cc1 | pEC50 [3]: < 5.00; pIC50 [4]: 5.28
8 |  |  | CCCCCCNC(=O)Nc1ccc(S(=O)(=O)Nc2ccc(CC(C)(C)NC[C@H](O)COc3ccc(O)cc3)cc2)cc1 | pIC50 [5]: 7.40; pIC50 [6]: 7.89
9 | 6.97 | 1 | CCCCCCNC(=O)Nc1ccc(S(=O)(=O)Nc2ccc(CCCN)cc2)cc1 | 
10 | 6.58 | 1 | CC(C)(N)Cc1ccc(NS(=O)(=O)c2ccc(NC(=O)Nc3ccccc3)cc2)cc1 | 
11 | 6.89 | 4 | CC(C)(N)Cc1ccc(NS(=O)(=O)c2ccc(NC(=O)NCc3ccccc3)cc2)cc1 | 
12 | 6.86 | 1 | CC(C)(N)Cc1ccc(NS(=O)(=O)c2ccc(NC(=O)NCCc3ccccc3)cc2)cc1 | 
13 | 7.68 |  | CC(C)(N)Cc1ccc(NS(=O)(=O)c2ccc(NC(=O)NCc3cccc4ccccc34)cc2)cc1 | 
14 | 7.01 | 3 | CCCCCCCNC(=O)Nc1ccc(S(=O)(=O)Nc2ccc(CC(C)(C)N)cc2)cc1 | 
15 | 7.16 | 3 | Cc1cccc(NC(=O)Nc2ccc(S(=O)(=O)Nc3ccc(CC(C)(C)N)cc3)cc2)c1 | 
16 |  |  | CCCCCCNC(=O)Nc1ccc(S(=O)(=O)Nc2ccc(CC(C)(C)O)cc2)cc1 | inhibition [7]: 48%
17 | 5.37 |  | CCCCCCNC(=O)Nc1ccc(S(=O)(=O)Nc2ccccc2)cc1 | 
18 | 7.85 | 1 | CCc1ccc(NC(=O)Nc2ccc(S(=O)(=O)Nc3ccc(CC(C)(C)N)cc3)cc2)cc1 | 
19 | 7.80 | 1 | CC(C)(N)Cc1ccc(NS(=O)(=O)c2ccc(NC(=O)Nc3ccc(C(C)(C)C)cc3)cc2)cc1 | 
20 | 6.62 | 6 | CCCCCNC(=O)Nc1ccc(S(=O)(=O)Nc2ccc(CC(C)(C)N)cc2)cc1 | 
21 |  |  | CCCCCCNC(=O)Nc1ccc(S(=O)(=O)Nc2ccc(CC)cc2)cc1 | inhibition [7]: 47%
22 | 5.77 | 5 | CCCCCCNC(=O)Nc1ccc(S(=O)(=O)Nc2ccc(CN)cc2)cc1 | 
23 | 6.79 | 1 | Cc1ccccc1NC(=O)Nc1ccc(S(=O)(=O)Nc2ccc(CC(C)(C)N)cc2)cc1 | 
24 | 6.35 | 2 | CCCCCCNC(=O)Nc1ccc(S(=O)(=O)Nc2ccc(CC(C)(C)CN)cc2)cc1 | 
25 | 6.07 | 1 | CC(C)NC(=O)Nc1ccc(S(=O)(=O)Nc2ccc(CC(C)(C)N)cc2)cc1 | 
26 | 6.20 | 13 | CCCCCCNC(=O)Nc1ccc(S(=O)(=O)Nc2cccc(CCN)c2)cc1 | 
27 | 7.55 | 1 | CCCCc1ccc(NC(=O)Nc2ccc(S(=O)(=O)Nc3ccc(CC(C)(C)N)cc3)cc2)cc1 | 
28 | 8.10 | 0 | CC(C)c1ccc(NC(=O)Nc2ccc(S(=O)(=O)Nc3ccc(CC(C)(C)N)cc3)cc2)cc1 | 
29 | 6.57 | 5 | CCCCCCNC(=O)Nc1ccc(S(=O)(=O)Nc2ccc(CCN)cc2)cc1 | 

Row | Compound | pIC50 [1] | Activity [2] [%] | also measured
30 | CCCNC(=O)Nc1ccc(S(=O)(=O)Nc2ccc(CC(C)(C)N)cc2)cc1 | 5.78 | 1 | 
31 | CCCCNC(=O)Nc1ccc(S(=O)(=O)Nc2ccc(CC(C)(C)N)cc2)cc1 | 6.32 | 1 | 
32 | CCNC(=O)Nc1ccc(S(=O)(=O)Nc2ccc(CC(C)(C)N)cc2)cc1 | 5.25 | 4 | 
